Reference: ChEMBL document CHEMBL4145471, “New 1,5 and 2,5-disubstituted tetrazoles-dependent activity towards surface barrier of Candida albicans” (Eur J Med Chem, 2018)
≈ marks a conversion by molar mass, not a printed value.

Experiments:
Format in all cases: functional
[1] = tested on: Candida albicans; assay: Ratio of MIC for Candida albicans ATCC 90028 in presence of ergosterol to MIC for Candida albicans ATCC 90028 in absence of ergosterol
In short: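 MICs per modified M27-A3 in RPMI with or without ergosterol (final 400 µg/mL, dissolved in 10% DMSO/1% Tween 80 with heating). Inoculum 10³ CFU/mL; tetrazoles and itraconazole tested at 512–1 µg/mL, amphotericin B at 125–0.24 µg/mL. Plates were incubated at 35°C and read at 72 h; MIC was the lowest concentration with no visible growth. Run in triplicate on three days, geometric means.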

[2] = tested on: Candida albicans; assay: Antifungal activity against Candida albicans ATCC 90028 after 48 hrs by M27-A3 microdilution method; details: ATCC 90028, 48 h
[3] = tested on: Candida albicans; assay: Antifungal activity against Candida albicans ATCC 90028 at 2 ug/ml after 18 hrs relative to control
In short: (§1)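 Planktonic broth microdilution per M27-A3 in MOPS-buffered RPMI 1640 (pH 7.0), final inoculum 1.8×10^3 cells/mL, compounds 0.0313–16 µg/mL from 1600 µg/mL stocks in ethanol or DMSO. Incubated at 35°C without agitation; OD405 read at 18 and 48 h. % inhibition was derived from test, sterility (no inoculum) and solvent growth-control wells. Amphotericin B at 0.5 µg/mL served as the 100% control.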

[4] = tested on: Candida albicans; assay: Antifungal activity against Candida albicans ATCC 90028 at 8 ug/ml after 18 hrs relative to control; in short: as §1
[5] = tested on: Candida albicans; assay: Antifungal activity against Candida albicans ATCC 90028 at 1 ug/ml after 48 hrs relative to control; in short: as §1
[6] = tested on: Candida albicans; assay: Antifungal activity against Candida albicans ATCC 90028 at 0.5 ug/ml after 48 hrs relative to control; in short: as §1
[7] = tested on: Candida albicans; assay: Antifungal activity against Candida albicans ATCC 90028 at 0.125 ug/ml after 48 hrs relative to control; in short: as §1
[8] = tested on: Candida albicans; assay: Fungicidal activity against Candida albicans ATCC 90028 at 16 ug/ml after 48 hrs by M27-A3 microdilution method
In short: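 After 48 h at 35°C in M27-A3 microdilution plates (compound at 16 µg/mL), 50 µL aliquots from treated and solvent-control wells were diluted 10^4 in PBS and plated on drug-free Sabouraud dextrose agar, then incubated 48 h at 35°C. Reduction R = lg CFU/mL control − lg CFU/mL treated; R ≥ 3 defined as fungicidal.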

[9] = tested on: Candida albicans; assay: Antifungal activity against Candida albicans ATCC 90028 at 4 ug/ml after 18 hrs relative to control; in short: as §1
[10] = tested on: Candida albicans; assay: Antifungal activity against Candida albicans ATCC 90028 at 0.5 ug/ml after 18 hrs relative to control; in short: as §1
[11] = tested on: Candida albicans; assay: Antifungal activity against Candida albicans ATCC 90028 at 2 ug/ml after 48 hrs relative to control; in short: as §1
[12] = tested on: Candida albicans; assay: Antifungal activity against Candida albicans ATCC 90028 at 1 ug/ml after 18 hrs relative to control; in short: as §1
[13] = tested on: Candida albicans; assay: Antifungal activity against Candida albicans ATCC 90028 at 0.125 ug/ml after 18 hrs relative to control; in short: as §1
[14] = tested on: Candida albicans; assay: Antifungal activity against Candida albicans ATCC 90028 at 16 ug/ml after 48 hrs relative to control; in short: as §1
[15] = tested on: Candida albicans; assay: Antifungal activity against Candida albicans ATCC 90028 at 8 ug/ml after 48 hrs relative to control; in short: as §1
[16] = tested on: Candida albicans; assay: Antifungal activity against Candida albicans ATCC 90028 at 4 ug/ml after 48 hrs relative to control; in short: as §1
[17] = tested on: Candida albicans; assay: Antifungal activity against Candida albicans ATCC 90028 at 0.0625 ug/ml after 18 hrs relative to control
[18] = tested on: Candida albicans; assay: Antifungal activity against Candida albicans ATCC 90028 at 0.0625 ug/ml after 48 hrs relative to control; in short: as §1
[19] = tested on: Candida albicans; assay: Antifungal activity against Candida albicans ATCC 90028 at 0.0313 ug/ml after 18 hrs relative to control
[20] = tested on: Candida albicans; assay: Antifungal activity against Candida albicans ATCC 90028 at 0.25 ug/ml after 18 hrs relative to control
In short: (§2)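 Fluconazole (water stock, diluted in RPMI 1640) tested by CLSI M27-A3 broth microdilution against C. albicans ATCC 90028. Inoculum 1.8×10^3 cells/mL in RPMI 1640 buffered with MOPS, pH 7.0. Incubation at 35°C without agitation, read at 18 and 48 h. Growth by OD405 and visually; inhibition % calculated against solvent growth-control wells after subtracting sterility-control wells.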

[21] = tested on: Candida albicans; assay: Antifungal activity against Candida albicans ATCC 90028 at 0.0313 ug/ml after 48 hrs relative to control
[22] = tested on: Candida albicans; assay: Antifungal activity against Candida albicans ATCC 90028 at 0.25 ug/ml after 48 hrs relative to control; in short: as §2
[23] = tested on: Candida albicans; assay: Antifungal activity against Candida albicans ATCC 90028 at 16 ug/ml after 18 hrs relative to control; in short: as §1
[24] = tested on: Candida albicans; assay: Antifungal activity against Candida albicans ATCC 90028 after 72 hrs by M27-A3 microdilution method; details: ATCC 90028, 72 h
[25] = tested on: Candida albicans; assay: Antifungal activity against Candida albicans ATCC 90028 after 72 hrs in presence of ergosterol by M27-A3 microdilution method; details: ATCC 90028, 72 h
In short: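 Ergosterol-modified M27-A3 assay. Compounds at 512-1 µg/mL serially diluted in RPMI; the 10^3 CFU/mL inoculum is made in RPMI with ergosterol (dissolved in 10% DMSO/1% Tween 80, heated), giving 400 µg/mL ergosterol in the wells. Itraconazole and amphotericin B serve as controls. Plates at 35°C, read after 72 h. MIC is the lowest concentration without visible growth; triplicate on three days, geometric means.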

## CCC(C)n1ncn(-c2ccc(N3CCN(c4ccc(OCC5COC(Cn6cncn6)(c6ccc(Cl)cc6Cl)O5)cc4)CC3)cc2)c1=O (centres undefined) [ITRACONAZOLE]
[1]
  Ratio: 2

## OC(Cn1cncn1)(Cn1cncn1)c1ccc(F)cc1F [FLUCONAZOLE]
[2]
  MIC: 0.25 µg/mL (≈ 0.816 µM)

## ClCCCn1nnc(-c2ccccc2Cl)n1
[3]
  Activity: 95%
[4]
  Activity: 98.9%
[5]
  Activity: 98.69%
[6]
  Activity: 98.89%
[7]
  Activity: 99.13%
[8]
  Activity: 0.51 log10CFU/ml
[9]
  Activity: 99.32%
[10]
  Activity: 98.9%
[11]
  Activity: 98.6%
[12]
  Activity: 98.99%
[13]
  Activity: 99.62%
[14]
  Activity: 98.34%
[15]
  Activity: 99.05%
[16]
  Activity: 98.5%
[17]
  Activity: 98.61%
[18]
  Activity: 99.03%
[19]
  Activity: 99.97%
[20]
  Activity: 99.95%
[21]
  Activity: 99.17%
[22]
  Activity: 98.96%
[23]
  Activity: 94.16%

## Clc1ccccc1-c1nnn(CCCN2CCOCC2)n1
[3]
  Activity: 92.76%
[4]
  Activity: 98.97%
[5]
  Activity: 99.02%
[6]
  Activity: 98.83%
[7]
  Activity: 98.94%
[8]
  Activity: -0.08 log10CFU/ml
[9]
  Activity: 98.62%
[10]
  Activity: 98.11%
[11]
  Activity: 97.16%
[12]
  Activity: 98.01%
[13]
  Activity: 98.25%
[14]
  Activity: 99.2%
[15]
  Activity: 98.97%
[16]
  Activity: 98.91%
[17]
  Activity: 98.7%
[18]
  Activity: 99%
[19]
  Activity: 100%
[20]
  Activity: 90.79%
[21]
  Activity: 99.12%
[22]
  Activity: 98.01%
[23]
  Activity: 99.64%

## C[C@@H]1[C@H](O)[C@@H](C)/C=C/C=C/C=C/C=C/C=C/C=C/C=C/[C@H](O[C@@H]2O[C@H](C)[C@@H](O)[C@H](N)[C@@H]2O)C[C@@H]2O[C@](O)(C[C@@H](O)C[C@@H](O)[C@H](O)CC[C@@H](O)C[C@@H](O)CC(=O)O[C@H]1C)C[C@H](O)[C@H]2C(=O)O [AMPHOTERICIN B]
[6]
  Activity: 100%
[24]
  MIC: 0.03 µg/mL (≈ 0.0325 µM)
[10]
  Activity: 100%
[25]
  MIC: 0.24 µg/mL

## CCOC(=O)CCn1nnnc1-c1ccccc1Cl
[3]
  Activity: 92.75%
[4]
  Activity: 99.99%
[5]
  Activity: 99.17%
[6]
  Activity: 99.06%
[7]
  Activity: 99.24%
[8]
  Activity: -0.01 log10CFU/ml
[9]
  Activity: 99.9%
[10]
  Activity: 97.11%
[11]
  Activity: 99.07%
[12]
  Activity: 87.68%
[13]
  Activity: 99.93%
[14]
  Activity: 99.28%
[15]
  Activity: 99.17%
[16]
  Activity: 99.25%
[17]
  Activity: 99.98%
[18]
  Activity: 99.19%
[19]
  Activity: 99.33%
[20]
  Activity: 99.78%
[21]
  Activity: 99.2%
[22]
  Activity: 99.02%
[23]
  Activity: 99.55%
